Laboratory results from ChEMBL document CHEMBL4145607, “Tamarixetin Exhibits Anti-inflammatory Activity and Prevents Bacterial Sepsis by Increasing IL-10 Production” (J Nat Prod, 2018).
Active and inactive are the calls of the source.

What was measured:
Mus musculus [1] = assay: Antiseptic activity in Balb/c mouse model of Escherichia coli K1 infection-induced sepsis assessed as reduction in infiltration of immune cells in lungs at 1 mg/kg, ip pretreated for 1 hr followed by Escherichia coli K1 infection measured after 12 hrs by hematoxylin and eosin staining based microscopic analysis; assay type: functional, organism-based
How it was run: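 BALB/c mice were given 1 mg·kg−1 i.p. 1 h before i.p. E. coli K1 (1 × 10^6 CFU per mouse). At 12 h, lungs were perfused and formalin-fixed. Sections were H&E-stained and examined by microscope. Representative of three independent experiments.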

[2] = target: T1, Toll-like receptor 4 (Mus musculus) (UniProt Q9QUK6); assay: Inhibition of LPS-induced TLR4 activation in C57BL/6 mouse BMDC assessed as reduction in JNK1 phosphorylation at 25 uM pretreated for 30 mins followed by LPS-challenge measured after 15 to 90 mins by Western blot analysis; assay type: cell-based
T1 sequence (whole entry): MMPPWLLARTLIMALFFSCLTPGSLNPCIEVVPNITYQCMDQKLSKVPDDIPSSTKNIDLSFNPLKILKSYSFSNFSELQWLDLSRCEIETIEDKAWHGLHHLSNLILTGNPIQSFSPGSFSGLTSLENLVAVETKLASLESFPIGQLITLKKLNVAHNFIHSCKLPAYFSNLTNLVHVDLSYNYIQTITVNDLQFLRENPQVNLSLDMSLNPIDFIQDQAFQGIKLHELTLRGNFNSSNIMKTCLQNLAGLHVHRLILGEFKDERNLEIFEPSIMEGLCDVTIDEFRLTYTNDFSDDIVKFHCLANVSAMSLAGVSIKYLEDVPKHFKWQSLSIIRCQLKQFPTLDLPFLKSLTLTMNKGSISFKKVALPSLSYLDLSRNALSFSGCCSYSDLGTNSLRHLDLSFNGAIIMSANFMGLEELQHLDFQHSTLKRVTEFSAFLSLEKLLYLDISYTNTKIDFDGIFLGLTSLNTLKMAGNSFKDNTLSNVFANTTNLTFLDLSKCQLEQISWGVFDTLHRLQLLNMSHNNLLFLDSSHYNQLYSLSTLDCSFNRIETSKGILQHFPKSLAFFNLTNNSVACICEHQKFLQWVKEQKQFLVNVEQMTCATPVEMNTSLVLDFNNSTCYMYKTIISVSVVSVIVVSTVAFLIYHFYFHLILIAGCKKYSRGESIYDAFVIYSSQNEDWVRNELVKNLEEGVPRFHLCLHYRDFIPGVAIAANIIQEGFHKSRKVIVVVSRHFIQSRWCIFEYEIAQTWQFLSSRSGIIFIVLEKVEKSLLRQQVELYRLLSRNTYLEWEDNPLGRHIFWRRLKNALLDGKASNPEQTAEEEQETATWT
How it was run: (§1)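 BMDCs were pretreated 30 min with 25 μM compound, then stimulated with LPS 50 ng·mL−1 for the indicated times. Lysates (25 μg protein) were run on 10% SDS-PAGE and immunoblotted for phospho/total ERK, JNK, p38 and Akt, plus COX-2, IκBα and α-tubulin, with ECL detection. Representative of three experiments.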

Mus musculus [3] = assay: Antiseptic activity in Balb/c mouse model of Escherichia coli K1 infection-induced sepsis assessed as reduction in serum ALT level at 1 mg/kg, ip pretreated for 1 hr followed by Escherichia coli K1 infection measured after 2 hrs by ELISA; assay type: functional, organism-based
BMDC [4] = assay: Inhibition of Escherichia coli K1 infection-induced immune response in C57BL/6 mouse BMDC assessed as increase in IL10 secretion at 25 uM pretreated for 30 mins followed by Escherichia coli K1 infection for 6 hrs by ELISA; assay type: functional, cell-based
How it was run: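 BMDCs from C57BL/6 mice were given 25 μM compound and E. coli K1, […]. Timing was: compound 30 min before a 6 h infection; cotreatment for 6 h; or compound for 30–120 min with 6 h infection. Supernatant cytokines (TNF-α, IL-6, IL-10, IL-12p70) were measured by ELISA. At least three experiments in triplicate.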

Mus musculus [5] = assay: Antiseptic activity in Balb/c mouse model of Escherichia coli K1 infection-induced sepsis assessed as reduction in bacterial count in lungs at 1 mg/kg, ip pretreated for 1 hr followed by Escherichia coli K1 infection measured after 12 hrs; assay type: functional, organism-based
How it was run: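 Pretreatment was 1 mg·kg−1 i.p. 1 h before i.p. E. coli K1 (1 × 10^6 CFU per mouse) in BALB/c mice. At 12 h, lungs, liver and kidneys were homogenized in PBS and diluted 1:1000. 10 μL was plated on LB agar, incubated 24 h at 37 °C, and colonies counted.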

Mus musculus [6] = assay: Antiinflammatory activity in Balb/c mouse model of LPS-induced endotoxemia assessed as reduction in serum AST level at 1 mg/kg, ip pretreated for 1 hr followed by LPS-challenge measured after 12 hrs by ELISA; assay type: functional, organism-based
How it was run: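 In BALB/c mice, 1 mg·kg−1 i.p. was given 1 h before LPS 10 mg·kg−1 i.p. After 12 h, serum AST, ALT and BUN were measured by ELISA. Means ± SEM.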

[7] = target: T1, Toll-like receptor 4 (Mus musculus); assay: Inhibition of LPS-induced TLR4 activation in C57BL/6 mouse BMDC assessed as reduction in p38 phosphorylation at 25 uM pretreated for 30 mins followed by LPS-challenge measured after 15 to 90 mins by Western blot analysis; assay type: cell-based; how it was run: as §1
BMDC [8] = assay: Inhibition of LPS-induced immune response in C57BL/6 mouse BMDC assessed as increase in IL10 secretion up to 25 uM pretreated for 30 mins followed by LPS-challenge measured after 6 hrs by ELISA; assay type: functional, cell-based
How it was run: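 Mouse BMDCs (female C57BL/6 bone marrow, GM-CSF-derived, ≥90% CD11c+ on day 7) pretreated 30 min with graded compound concentrations, then stimulated with LPS 50 ng/mL for 6 h. Supernatant TNF-α, IL-6, IL-10 and IL-12p70 quantified by sandwich ELISA. Mean ± SEM vs LPS-only cells; experiments repeated at least three times.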

Mus musculus [9] = assay: Antiseptic activity in Balb/c mouse model of Escherichia coli K1 infection-induced sepsis assessed as increase in serum IL10 level at 1 mg/kg, ip pretreated for 1 hr followed by Escherichia coli K1 infection measured after 2 hrs by ELISA; assay type: functional, organism-based
How it was run: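 BALB/c mice received 1 mg·kg−1 i.p. 1 h before i.p. E. coli K1 RS218, 1 × 10^6 CFU per mouse. Serum was collected at 2 h, and TNF-α, IL-6 and IL-10 were quantified by sandwich ELISA. Means ± SEM.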

COc1ccc(-c2oc3cc(O)cc(O)c3c(=O)c2O)cc1O [TAMARIXETIN]
active: Activity (Mus musculus [1]) | inhibition [2] | Activity (Mus musculus [3]) | inhibition (BMDC [4]) | Activity (Mus musculus [5]) | Activity (Mus musculus [6]) | inhibition [7] | inhibition (BMDC [8]) | Activity (Mus musculus [9])
